Experimental data from ChEMBL document CHEMBL1136441, “The design and synthesis of novel orally active inhibitors of AP-1 and NF-kappaB mediated transcriptional activation. SAR of in vitro and in vivo studies” (Bioorg Med Chem Lett, 2003).

What was measured:
[1] = Inhibition of AP-1 and NF-kB mediated transcriptional activation in Jurkat T-cells; type: functional, cell-based; conditions: Homo sapiens
Outline: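 Jurkat T-cell luciferase reporter lines, stably transfected with either an NF-kB site (MHC promoter) fused to a minimal SV-40 promoter, or an AP-1 site (collagenase promoter). Cells at 1×10⁶/mL in medium with 10% serum-plus were plated 18 h ahead. Compound in 0.2% DMSO/H₂O was added for 0.5 h at 37 °C, then PMA plus PHA (1 ug/mL) for 5 h. Lysate luminescence was read; IC50 is 50% of control luciferase.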

Caco-2 = assay: Caco-2 permeability coefficient value was determined

IC50 [1]	SMILES	Pc (Caco-2)
0.01 µM	COc1cccc2nc(C(F)(F)F)nc(NN3C(=O)C=C(C)C3=O)c12	14.9 nm/s
0.05 µM	COc1cc2nc(-c3cccs3)nc(NN3C(=O)C=C(C)C3=O)c2cc1OC	
0.05 µM	COc1cccc2c(NN3C(=O)C=C(C)C3=O)nc(-c3cccs3)nc12	
0.2 µM	CC1=CC(=O)N(Nc2nc(-c3cccs3)nc3cc(N4CCOCC4)ccc23)C1=O	
0.03 µM	COc1ccc2nc(C(F)(F)F)nc(NN3C(=O)C=C(C)C3=O)c2c1	
0.4 µM	CC1=CC(=O)N(Nc2nc(C(F)(F)F)nc3cccc(C)c23)C1=O	
9 µM	CC1=CC(=O)N(Nc2nc(C(F)(F)F)nc3ccc(S(C)(=O)=O)cc23)C1=O	
0.02 µM	COc1ccc2c(NN3C(=O)C=C(C)C3=O)nc(-c3cccs3)nc2c1	
1 µM	CC1=CC(=O)N(Nc2nc(C(F)(F)F)nc3ccc([S+](C)[O-])cc23)C1=O (stereo not drawn)	
0.02 µM	CC1=CC(=O)N(Nc2nc(-c3cccs3)nc3ccc(Cl)cc23)C1=O	
0.02 µM	CC1=CC(=O)N(Nc2nc(-c3cccs3)nc3cccc(C)c23)C1=O	
0.008 µM	COc1cccc2nc(-c3cccs3)nc(NN3C(=O)C=C(C)C3=O)c12 [AS-602868]	141 nm/s
0.003 µM	COc1ccc2nc(-c3cccs3)nc(NN3C(=O)C=C(C)C3=O)c2c1	16.2 nm/s
0.1 µM	CC1=CC(=O)N(Nc2nc(C(F)(F)F)nc3ccc(O)cc23)C1=O	
0.02 µM	CC1=CC(=O)N(Nc2nc(C(F)(F)F)nc3cc(N(C)C)ccc23)C1=O	16.8 nm/s
0.08 µM	CSc1ccc2nc(C(F)(F)F)nc(NN3C(=O)C=C(C)C3=O)c2c1	
0.06 µM	CC1=CC(=O)N(Nc2nc(-c3cccs3)nc3ccccc23)C1=O	
0.1 µM	CC1=CC(=O)N(Nc2nc(-c3ccccc3)nc3ccccc23)C1=O	
0.2 µM	CC1=CC(=O)N(Nc2nc(C(F)(F)F)nc3cc(N4CCCCC4)ccc23)C1=O	
0.04 µM	COc1cc2c(NN3C(=O)C=C(C)C3=O)nc(-c3cccs3)nc2c(OC)c1OC	
0.1 µM	CC1=CC(=O)N(Nc2nc(C(F)(F)F)nc3ccccc23)C1=O	
0.04 µM	CC1=CC(=O)N(Nc2nc(-c3cccs3)nc3cc(N(C)C)ccc23)C1=O	14.1 nm/s
0.05 µM	CC1=CC(=O)N(Nc2nc(-c3cccs3)nc3cccc(F)c23)C1=O	
